Laboratory results as given in ChEMBL document CHEMBL3616436, “Synthesis, cytotoxicity and antimicrobial activity of thiourea derivatives incorporating 3-(trifluoromethyl)phenyl moiety” (Eur J Med Chem, 2015).
Values after ≈ are worked out from the molar mass of the structure shown. Active and inactive are the calls of the source. The calls are words filed in the database; no cut-off is given here.

Tests used:
CCRF-SB = assay: Cytotoxicity against human CCRF-SB cells after 96 hrs by MTT assay; assay type: functional
How it was run: (§1)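 Leukaemia/lymphoma lines seeded at 1×10^5 cells/ml in RPMI-1640 with 10% FCS and penicillin/streptomycin; incubated with serial dilutions at 37°C, 5% CO2; viability by MTT after 96 h; value is concentration reducing proliferation by 50%, with untreated controls undergoing at least three rounds of multiplication.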

CCRF-CEM = assay: Cytotoxicity against human CCRF-CEM cells after 96 hrs by MTT assay; assay type: functional; how it was run: as §1
[1] = target: T1, Topoisomerase IV (Staphylococcus aureus) (UniProt P0C1U9+P0C1S7); assay: Inhibition of decatenation activity of DNA topoisomerase 4 in hospital methicillin-resistant Staphylococcus aureus 522/11 using kDNA as substrate at 1 to 4 ug/ml after 1 hr using ethidium bromide staining by agarose gel electrophoresis; assay type: protein-complex assay
[2] = target: T2, DNA topoisomerase 4 (Staphylococcus epidermidis) (UniProt Q5HPI6+Q5HPI5); assay: Inhibition of decatenation activity of DNA topoisomerase 4 in hospital methicillin-resistant Staphylococcus epidermidis 76/04 using kDNA as substrate at 32 ug/ml after 1 hr using ethidium bromide staining by agarose gel electrophoresis; assay type: protein assay
T2 sequence (Q5HPI5 whole entry, looked up): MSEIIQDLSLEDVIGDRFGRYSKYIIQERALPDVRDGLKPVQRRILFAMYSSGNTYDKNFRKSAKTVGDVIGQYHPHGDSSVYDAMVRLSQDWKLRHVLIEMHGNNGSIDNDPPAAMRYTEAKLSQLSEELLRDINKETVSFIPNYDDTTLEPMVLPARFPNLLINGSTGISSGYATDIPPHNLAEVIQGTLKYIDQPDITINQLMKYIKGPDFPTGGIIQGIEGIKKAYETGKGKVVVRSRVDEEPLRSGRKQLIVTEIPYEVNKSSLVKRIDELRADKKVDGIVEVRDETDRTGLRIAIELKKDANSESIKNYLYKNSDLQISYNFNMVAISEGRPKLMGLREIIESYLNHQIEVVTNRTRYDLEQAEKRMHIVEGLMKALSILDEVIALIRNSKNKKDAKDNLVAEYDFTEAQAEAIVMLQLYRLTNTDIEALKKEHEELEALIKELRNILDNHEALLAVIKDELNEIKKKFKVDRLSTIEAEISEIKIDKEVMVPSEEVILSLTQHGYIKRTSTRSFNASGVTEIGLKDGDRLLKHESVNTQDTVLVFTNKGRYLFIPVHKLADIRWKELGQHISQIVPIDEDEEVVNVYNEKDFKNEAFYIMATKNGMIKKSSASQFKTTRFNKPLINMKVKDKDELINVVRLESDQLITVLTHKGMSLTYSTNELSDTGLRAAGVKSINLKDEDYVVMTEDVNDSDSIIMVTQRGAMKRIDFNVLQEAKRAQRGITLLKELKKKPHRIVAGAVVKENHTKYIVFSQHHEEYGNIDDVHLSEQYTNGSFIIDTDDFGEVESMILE
T2 sequence (Q5HPI6 whole entry, looked up): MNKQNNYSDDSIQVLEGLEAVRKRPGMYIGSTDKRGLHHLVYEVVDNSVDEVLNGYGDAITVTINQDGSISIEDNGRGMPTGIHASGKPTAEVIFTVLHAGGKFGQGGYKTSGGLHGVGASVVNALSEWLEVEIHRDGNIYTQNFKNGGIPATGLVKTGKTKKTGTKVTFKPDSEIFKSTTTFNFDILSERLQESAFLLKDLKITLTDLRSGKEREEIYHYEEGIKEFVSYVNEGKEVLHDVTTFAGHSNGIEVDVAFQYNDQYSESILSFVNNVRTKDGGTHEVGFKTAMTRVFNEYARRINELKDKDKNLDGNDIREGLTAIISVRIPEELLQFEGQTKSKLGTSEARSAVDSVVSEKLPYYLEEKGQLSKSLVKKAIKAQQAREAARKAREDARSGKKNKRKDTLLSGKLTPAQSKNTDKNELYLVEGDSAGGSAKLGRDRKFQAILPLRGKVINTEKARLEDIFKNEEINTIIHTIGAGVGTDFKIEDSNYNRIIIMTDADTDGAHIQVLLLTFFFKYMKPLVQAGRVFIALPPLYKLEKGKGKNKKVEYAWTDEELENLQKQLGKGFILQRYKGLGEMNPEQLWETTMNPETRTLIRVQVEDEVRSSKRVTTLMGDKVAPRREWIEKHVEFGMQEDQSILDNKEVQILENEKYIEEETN

[3] = system: Staphylococcus epidermidis; assay: Inhibition of biofilm formation in Staphylococcus epidermidis […]/[…] at 4 ug/ml after 24 hrs using MTT staining by spectrophotometer analysis; assay type: functional; details: 16/04, 24 h
[4] = system: Staphylococcus epidermidis; assay: Inhibition of biofilm formation in Staphylococcus epidermidis 63/04 after 24 hrs using MTT staining by spectrophotometer analysis; assay type: functional, organism-based; details: 63/04, 24 h
How it was run: (§2)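 Biofilm was grown for 24 h at 37 °C in TSB with 0.5% glucose from 10^7 CFU/mL inoculum, mixed 1:1 with compound. Final concentrations were 0.125–4 or 0.25–8 µg/ml. Wells were PBS-washed and MTT-stained for 2 h at 37 °C, solubilized in DMSO/glycine buffer and read at 554 nm. IC50 (50% inhibition of biofilm formation) was taken from the dose-response curve; quadruplicates.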

[5] = target: T1, Topoisomerase IV (Staphylococcus aureus); assay: Inhibition of decatenation activity of DNA topoisomerase 4 in hospital methicillin-resistant Staphylococcus aureus 81/05 using kDNA as substrate at 1 to 4 ug/ml after 1 hr using ethidium bromide staining by agarose gel electrophoresis; assay type: protein-complex assay
[6] = target: T2, DNA topoisomerase 4 (Staphylococcus epidermidis); assay: Inhibition of decatenation activity of DNA topoisomerase 4 in hospital methicillin-resistant Staphylococcus epidermidis 151/04 using kDNA as substrate at 32 ug/ml after 1 hr using ethidium bromide staining by agarose gel electrophoresis; assay type: protein assay
[7] = system: Staphylococcus epidermidis; assay: Inhibition of biofilm formation in Staphylococcus epidermidis ATCC 35984 after 24 hrs using MTT staining by spectrophotometer analysis; assay type: functional, organism-based; details: ATCC 35984, 24 h; how it was run: as §2
[8] = target: T1, Topoisomerase IV (Staphylococcus aureus); assay: Inhibition of decatenation activity of DNA topoisomerase 4 in hospital methicillin-resistant Staphylococcus aureus 54/05 using kDNA as substrate at 1 to 4 ug/ml after 1 hr using ethidium bromide staining by agarose gel electrophoresis; assay type: protein-complex assay
[9] = target: T2, DNA topoisomerase 4 (Staphylococcus epidermidis); details: 16/04, at 1 to 4 µg/mL
[10] = target: T1, Topoisomerase IV (Staphylococcus aureus); assay: Inhibition of decatenation activity of DNA topoisomerase 4 in Staphylococcus aureus NCTC 4163 using kDNA as substrate at 1 to 4 ug/ml […] using ethidium bromide staining by agarose gel electrophoresis; assay type: protein-complex assay
[11] = target: T1, Topoisomerase IV (Staphylococcus aureus); assay: Inhibition of decatenation activity of DNA topoisomerase 4 in Staphylococcus aureus NCTC 4163 using kDNA as substrate at 32 ug/ml […] using ethidium bromide staining by agarose gel electrophoresis; assay type: protein-complex assay
[12] = target: T1, Topoisomerase IV (Staphylococcus aureus); assay: Inhibition of decatenation activity of DNA topoisomerase 4 in Staphylococcus aureus ATCC 25923 using kDNA as substrate at 32 ug/ml after 1 hr using ethidium bromide staining by agarose gel electrophoresis; assay type: protein-complex assay
How it was run: (§3)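 Kit-supplied S. aureus topoisomerase IV, 1 U, with 200 ng kDNA in the supplied assay buffer. Reactions ran 30 min at 37 °C with compound at 1, 4 or 32 µg/ml. They were stopped with STEB and extracted with chloroform/isoamyl alcohol (24:1). Products were run on 1% agarose in TAE for 1 h at 120 V and visualised with ethidium bromide under UV. Controls were no-enzyme, no-compound and ±DMSO.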

[13] = target: T1, Topoisomerase IV (Staphylococcus aureus); assay: Inhibition of decatenation activity of DNA topoisomerase 4 in Staphylococcus aureus ATCC 25923 using kDNA as substrate at 1 to 4 ug/ml after 1 hr using ethidium bromide staining by agarose gel electrophoresis; assay type: protein-complex assay; how it was run: as §3
[14] = target: T2, DNA topoisomerase 4 (Staphylococcus epidermidis); assay: Inhibition of decatenation activity of DNA topoisomerase 4 in hospital methicillin-resistant Staphylococcus epidermidis 62/04 using kDNA as substrate at 32 ug/ml after 1 hr using ethidium bromide staining by agarose gel electrophoresis; assay type: protein assay
[15] = target: T2, DNA topoisomerase 4 (Staphylococcus epidermidis); assay: Inhibition of decatenation activity of DNA topoisomerase 4 in hospital methicillin-resistant Staphylococcus epidermidis 76/04 using kDNA as substrate at 1 to 4 ug/ml after 1 hr using ethidium bromide staining by agarose gel electrophoresis; assay type: protein assay
[16] = target: T2, DNA topoisomerase 4 (Staphylococcus epidermidis); assay: Inhibition of decatenation activity of DNA topoisomerase 4 in Staphylococcus epidermidis ATCC 12228 using kDNA as substrate at 32 ug/ml after 1 hr using ethidium bromide staining by agarose gel electrophoresis; assay type: protein assay
[17] = target: T1, Topoisomerase IV (Staphylococcus aureus); assay: Inhibition of decatenation activity of DNA topoisomerase 4 in hospital methicillin-resistant Staphylococcus aureus 81/05 using kDNA as substrate at 32 ug/ml after 1 hr using ethidium bromide staining by agarose gel electrophoresis; assay type: protein-complex assay
How it was run: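 Enzyme was S. aureus topoisomerase IV from a commercial decatenation kit, with kinetoplast DNA as substrate (1 U per 200 ng kDNA) in the supplied buffer. Compound was present at 1, 4 or 32 µg/ml, 30 min at 37 °C. Reactions were stopped with STEB and extracted with chloroform/isoamyl alcohol, then run on 1% agarose in TAE for 1 h at 120 V and stained with ethidium bromide. No-enzyme and DMSO controls were included.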

[18] = system: Staphylococcus epidermidis; assay: Inhibition of biofilm formation in Staphylococcus epidermidis 62/04 after 24 hrs using MTT staining by spectrophotometer analysis; assay type: functional, organism-based; details: 62/04, 24 h; how it was run: as §2
[19] = target: T1, Topoisomerase IV (Staphylococcus aureus); assay: Inhibition of decatenation activity of DNA topoisomerase 4 in hospital methicillin-resistant Staphylococcus aureus 57/05 using kDNA as substrate at 32 ug/ml after 1 hr using ethidium bromide staining by agarose gel electrophoresis; assay type: protein-complex assay
[20] = target: T2, DNA topoisomerase 4 (Staphylococcus epidermidis); assay: Inhibition of decatenation activity of DNA topoisomerase 4 in Staphylococcus epidermidis ATCC 35984 using kDNA as substrate at 32 ug/ml after 1 hr using ethidium bromide staining by agarose gel electrophoresis; assay type: protein assay
[21] = system: Staphylococcus epidermidis; assay: Inhibition of biofilm formation in Staphylococcus epidermidis 24/04 after 24 hrs using MTT staining by spectrophotometer analysis; assay type: functional, organism-based; details: 24/04, 24 h
[22] = target: T1, Topoisomerase IV (Staphylococcus aureus); assay: Inhibition of decatenation activity of DNA topoisomerase 4 in hospital methicillin-resistant Staphylococcus aureus 79/05 using kDNA as substrate at 32 ug/ml after 1 hr using ethidium bromide staining by agarose gel electrophoresis; assay type: protein-complex assay
[23] = target: T2, DNA topoisomerase 4 (Staphylococcus epidermidis); assay: Inhibition of decatenation activity of DNA topoisomerase 4 in hospital methicillin-resistant Staphylococcus epidermidis 23/04 using kDNA as substrate at 1 to 4 ug/ml after 1 hr using ethidium bromide staining by agarose gel electrophoresis; assay type: protein assay

FC(F)(F)c1cccc(NC(S)=Nc2ccc(Cl)c(Cl)c2)c1
CC50 (CCRF-SB): 8.8 µM
CC50 (CCRF-CEM): 8 µM

FC(F)(F)c1cccc(NC(=S)Nc2ccc(Cl)cc2)c1
CC50 (CCRF-SB): 11 µM
CC50 (CCRF-CEM): 12 µM

O=C(O)c1cn(C2CC2)c2cc(N3CCNCC3)c(F)cc2c1=O [CIPROFLOXACIN]
inhibition [1]: Active
inhibition [2]: Active
inhibition at 4 µg/mL [3]: 42%
IC50 [4]: 7.14 µg/mL (≈ 21.5 µM)
inhibition [5]: Active
inhibition [6]: Active
IC50 [7]: 11.6 µg/mL (≈ 35 µM)
inhibition [8]: Active
inhibition [9]: Active
inhibition [10]: Active
inhibition [11]: Active
inhibition [12]: Active
inhibition [13]: Active
inhibition [14]: Active
inhibition [15]: Active
inhibition [16]: Active
inhibition [17]: Active
IC50 [18]: 4.81 µg/mL (≈ 14.5 µM)
inhibition [19]: Active
inhibition [20]: Active
IC50 [21]: 12.9 µg/mL (≈ 39.1 µM)
inhibition [22]: Active
inhibition [23]: Active

Fc1ccc(NC(=S)Nc2cccc(C(F)(F)F)c2)cc1Cl
inhibition [1]: Active
inhibition [2]: Active
inhibition at 4 µg/mL [3]: 72%
IC50 [4]: 2.39 µg/mL (≈ 6.85 µM)
inhibition [5]: Active
inhibition [6]: Active
IC50 [7]: 1.37 µg/mL (≈ 3.93 µM)
inhibition [8]: Active
inhibition [9]: Active
inhibition [10]: Active
inhibition [11]: Active
inhibition [12]: Active
CC50 (CCRF-SB): 9.5 µM
inhibition [13]: Active
inhibition [14]: Active
inhibition [15]: Active
inhibition [16]: Active
CC50 (CCRF-CEM): 7 µM
inhibition [17]: Active
IC50 [18]: 0.97 µg/mL (≈ 2.78 µM)
inhibition [19]: Active
inhibition [20]: Active
IC50 [21]: 1.59 µg/mL (≈ 4.56 µM)
inhibition [22]: Active
inhibition [23]: Active

FC(F)(F)c1cccc(NC(=S)Nc2cccc(Br)c2)c1
inhibition [1]: Active
inhibition [2]: Active
inhibition at 4 µg/mL [3]: 61.7%
IC50 [4]: 5 µg/mL (≈ 13.3 µM)
inhibition [5]: Active
inhibition [6]: Active
IC50 [7]: 3.84 µg/mL (≈ 10.2 µM)
inhibition [8]: Active
inhibition [9]: Active
inhibition [10]: Active
inhibition [11]: Active
inhibition [12]: Active
CC50 (CCRF-SB): 9 µM
inhibition [13]: Active
inhibition [14]: Active
inhibition [15]: Active
inhibition [16]: Active
CC50 (CCRF-CEM): 9.3 µM
inhibition [17]: Active
IC50 [18]: 1.98 µg/mL (≈ 5.28 µM)
inhibition [19]: Active
inhibition [20]: Active
IC50 [21]: 3.01 µg/mL (≈ 8.02 µM)
inhibition [22]: Active
inhibition [23]: Active
